Data on twelve molecules can be found in article PMC9053741 (RSC Advances, 2020).

Each structure is given as a SMILES string. Where two headings read alike, the source gives them in different places.

One assay deals with HepG-2. The assay can be described thus: Cytotoxicity assay. It counts as cell-based, Human. Particulars: for IC50: read-out: IC50 HepG-2; for SI (selectivity indices): LO2 vs HepG-2, 48 h.
The test system of another assay is LO2. Briefly: Cytotoxicity assay. It is filed as cell-based. Particulars: read-out: IC50 LO2.
The subject of assay [1] is HepG-2 cells. Briefly: Cell apoptosis assay. It is filed as cell-based, Human. Particulars: HepG-2, 5 μM, 24 h. The procedure, abridged: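 HepG-2 (1 × 10^6 cells per mL) exposed to 5 μM test compound for 24 h at 37 °C in 5% CO2. Resuspended in binding buffer (140 mM NaCl, 2.5 mM CaCl2, 10 mM Hepes/NaOH, pH 7.4) and stained with Annexin V and PI for 20 min at room temperature using a kit protocol. Early and late apoptotic fractions measured by flow cytometry.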

In assay [2] the test system is HepG-2 cells. The assay can be described thus: Cell cycle distribution analysis. It is filed as cell-based, Human. The following applies: HepG-2, 5 μM, 24 h. In a few lines: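 HepG-2 seeded at 1 × 10^5 cells per mL, settled 12 h at 37 °C in 5% CO2. Exposed to 5 μM test compound for 24 h, washed with cold PBS (pH 7.4) and fixed in 75% EtOH for 12 h at −20 °C. Treated with RNase (2.5 mg mL−1), stained with propidium iodide for 0.5 h, then run on a flow cytometer, 10000 events per sample.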

The subject of assay [3] is transferrin receptor-1 (TfR1). Briefly: Western blot, TfR1 expression. It is filed as cell-based, Human. The following applies: HepG-2, 5 μM, 24 h. In a few lines: (§1)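 HepG-2 seeded at 1 × 10^5 cells per mL, grown 24 h, then given 5 μM test compound for 24 h. Cells washed in ice-cold PBS, lysed, and spun at 10000g for 15 min at 4 °C. Protein measured by […], separated by SDS-PAGE and transferred to PVDF on ice for 3 h. Blocked in 5% skim milk/TBST for 1 h at 25 °C, primary antibody overnight at 4 °C, secondary 1 h at 25 °C. ECL detection, normalized to β-actin and expressed relative to control. Student's t test.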
In general terms: A western blot detects proteins with antibodies after separation by electrophoresis.

The next assay has as its system ferritin. Briefly: Western blot, ferritin expression. The following applies: HepG-2, 5 μM, 24 h. It is filed as cell-based, Human. In a few lines: as §1
For assay [4], the system named is HepG-2 cells. Briefly: Intracellular ROS measurements. It is filed as cell-based, Human. Particulars: HepG-2, 5 μM, 24 h. The procedure, abridged: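 Using a kit protocol, HepG-2 were incubated with 5 μM test compound in serum-free medium for 24 h at 37 °C. 2 μM H2DCF-DA was then added and cells washed with serum-free medium. Fluorescence measured by flow cytometry and expressed relative to untreated control.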

In another assay the test system is Cdk 2. The assay can be described thus: Western blot, Cdk 2 expression. It is filed as cell-based, Human. The following applies: HepG-2, 5 μM, 24 h. In a few lines: as §1
Another assay concerns cyclin A. The assay can be described thus: Western blot, cyclin A expression. It is filed as cell-based, Human. The following applies: HepG-2, 5 μM, 24 h. The procedure, abridged: as §1
For the next assay, the system named is cyclin E. Briefly: Western blot, cyclin E expression. It is filed as cell-based, Human. Particulars: HepG-2, 5 μM, 24 h. The procedure, abridged: as §1

For orientation: IC50 means the point on the concentration scale where inhibition reaches its midpoint.

Turning to `NC1=N[N+]2=C(c3ccccc3)c3cccc[n+]3[Ga-2]2([Cl])([Cl])[S]1` [C1, Dichlorido[2-(phenyl(pyridin-2-yl)methylene)hydrazinecarbothioamide-N,N′,S]gallium(III)], the IC50 amounted to 5.75 ± 0.54 µM with HepG-2 (HepG-2 cells, 48 h, MTT) and 33.8 ± 2.13 µM in the assay with LO2 (LO2 normal cells, 48 h, MTT).

As for `CNC1=N[N+]2=C(c3ccccc3)c3cccc[n+]3[Ga-2]2([Cl])([Cl])[S]1` [C2, Dichlorido[N-methyl-2-(phenyl(pyridin-2-yl)methylene)hydrazinecarbothioamide-N,N,S]-gallium(III)], the 50% inhibitory concentration (IC50) in the assay with HepG-2 (HepG-2 cells, 48 h, MTT) is 2.76 ± 0.39 µM; in the assay on LO2 (LO2 normal cells, 48 h, MTT) it was 25.8 ± 2.93 µM.

As to `CCNC1=N[N+]2=C(c3ccccc3)c3cccc[n+]3[Ga-2]2([Cl])([Cl])[S]1` [C3, Dichlorido[N-ethyl-2-(phenyl(pyridin-2-yl)methylene)hydrazinecarbothioamide-N,N,S]-gallium(III)], the IC50 in the assay on HepG-2 (HepG-2 cells, 48 h, MTT) was 1.23 ± 0.09 µM; in the assay with LO2 (LO2 normal cells, 48 h, MTT), 26.6 ± 3.86 µM.

Take `[Cl][Ga-2]12([Cl])[S]C(NC3CCCCC3)=N[N+]1=C(c1ccccc1)c1cccc[n+]12` [C4, Dichlorido[N-cyclohexyl-2-(phenyl(pyridin-2-yl)methylene)hydrazinecarbothioamide-N,N,S]-gallium(III)]: the IC50 was found to be 0.97 ± 0.02 µM with HepG-2 (HepG-2 cells, 48 h, MTT) and 20.4 ± 1.13 µM with LO2 (LO2 normal cells, 48 h, MTT).

For the molecule `N.N.[Cl][Pt][Cl]` [Cisplatin, reference compound], the IC50 in the assay on HepG-2 (HepG-2 cells, 48 h, MTT) worked out at 22.4 ± 2.21 µM; in the assay on LO2 (LO2 normal cells, 48 h, MTT), 21.3 ± 2.35 µM.

On to `[Cl][Ga]([Cl])[Cl]` [GaCl3, reference compound], for which, in the assay with HepG-2 (50 μM), the anticancer activity result is “not observed”. Further, the 50% inhibitory concentration (IC50) was greater than 50 µM with HepG-2 (HepG-2 cells, 48 h, MTT) and greater than 50 µM in the assay on LO2 (LO2 normal cells, 48 h, MTT).

Take `NC(=S)NN=C(c1ccccc1)c1ccccn1` [L1, 2-(Phenyl(pyridin-2-yl)methylene)hydrazinecarbothioamide]: the IC50 came out at 11.3 ± 0.21 µM in the assay on HepG-2 (Homo sapiens, HepG2, 48 h) and 43.6 ± 2.84 µM in the assay on LO2 (Homo sapiens, L02, 48 h). Further, the “SI (selectivity indices)” value with HepG-2 amounted to 3.84.

With `CNC(=S)NN=C(c1ccccc1)c1ccccn1` [L2, N-Methyl-2-(phenyl(pyridin-2-yl)methylene)hydrazinecarbothioamide], the IC50 in the assay on HepG-2 (Homo sapiens, HepG2, 48 h) was determined as 4.56 ± 0.11 µM; in the assay with LO2 (Homo sapiens, L02, 48 h), 35.8 ± 2.19 µM. Further, in the assay on HepG-2, the “SI (selectivity indices)” value was determined as 7.84.

Regarding `CCNC(=S)NN=C(c1ccccc1)c1ccccn1` [L3, N-Ethyl-2-(phenyl(pyridin-2-yl)methylene)hydrazinecarbothioamide], the IC50 with HepG-2 (Homo sapiens, HepG2, 48 h) was found to be 2.43 ± 0.1 µM; in the assay on LO2 (Homo sapiens, L02, 48 h), 33 ± 3.64 µM. Besides, the “SI (selectivity indices)” value in the assay with HepG-2 is 13.57.

As to `S=C(NN=C(c1ccccc1)c1ccccn1)NC1CCCCC1` [L4, N-Cyclohexyl-2-(phenyl(pyridin-2-yl)methylene)hydrazinecarbothioamide], the IC50 amounted to 1.32 ± 0.09 µM in the assay with HepG-2 (Homo sapiens, HepG2, 48 h) and 30.3 ± 2.16 µM in the assay with LO2 (Homo sapiens, L02, 48 h). In addition, the “SI (selectivity indices)” value in the assay with HepG-2 was 22.97.

Take `CN(C)C(=S)NN=C(c1ccccc1)c1ccccn1` [L5, N,N-dimethyl-2-(phenyl(pyridin-2-yl)methylene)hydrazinecarbothioamide]: the IC50 was determined as 0.57 ± 0.04 µM in the assay with HepG-2 (Homo sapiens, HepG2, 48 h) and 23.9 ± 2 µM with LO2 (Homo sapiens, L02, 48 h). Further, the “SI (selectivity indices)” value in the assay with HepG-2 came to 41.84.

Consider `CN(C(=S)NN=C(c1ccccc1)c1ccccn1)C1CCCCC1` [L6, N-Cyclohexyl-N-methyl-2-(phenyl(pyridin-2-yl)methylene)hydrazinecarbothioamide], for which the IC50 with HepG-2 (Homo sapiens, HepG2, 48 h) was determined as 0.32 ± 0.02 µM; with LO2 (Homo sapiens, L02, 48 h), 11.5 ± 0.54 µM. In the assay on HepG-2, the “SI (selectivity indices)” value is listed as 36.06. Besides, the “percentage of early apoptosis and late apoptosis relative to the control” value with HepG-2 cells [1] amounted to 24.87%. The “G1 phase cell proportion” value in the assay on HepG-2 cells [2] is “increase”. For the same molecule, the “percentage of G2 phase cells compared to the vehicle-treated control” value in the assay on HepG-2 cells [2] is given as “reduced”. Moreover, in [3], the “expression of TfR1 compared to the vehicle-treated control” value was “about 1.43 fold”. Also, in the assay with ferritin, the “expression of ferritin relative to the control group” value came to 0.72 fold. In the assay with HepG-2 cells [4], the “percentage of intracellular ROS level relative to the control” value is 17.12%. For the same molecule, in the assay on Cdk 2, the “Cdk 2 expression level” value is reported as “significant (p < 0.05) decreased”. The “cyclin A expression level” value with cyclin A is recorded as “significant (p < 0.05) decreased”. For the same molecule, the “cyclin E expression level” value in the assay with cyclin E is “significant (p < 0.05) decreased”.
